Increase and solubility data for 33 compounds are collected here from ChEMBL document CHEMBL1122078, “Inhibitors of blood platelet aggregation. Activity of some 1H-benz[de]isoquinolinecarboximidamides on the in vivo blood platelet aggregation induced by collagen” (J Med Chem, 1982).

Each structure is given as a SMILES string. Values after ≈ are worked out from the molar mass of the structure shown. Values joined by “and” are separate entries in the source; they are usually repeats but may differ in a detail not shown here. Equal entries are not always repeated.

Data set [1] deals with Rattus norvegicus. In words: In vivo inhibition of blood platelet aggregation induced by collagen, intraperitoneal administration. It is filed as functional. In a few lines: (§1)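 Male Wistar rats dosed ip at 0.2 mmol/kg/day for 5 days, with a placebo group run in parallel. On day 5 rats were anesthetized with pentobarbitone (40-50 mg/kg ip) and collagen was infused through a cannula in the right common carotid. Blood was taken into EDTA at 60 and 90 s. Platelets were Coulter-counted after thrombo-oil separation. Read-out: rise in circulating platelets versus placebo, at 60 s unless noted.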

Data set [2] is described as follows: Aqueous solubility at room temperature. It is filed as physicochemical. The note with it: water; read-out: S. The gist of the method: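 Solubility in water, given in mg/mL, determined at room temperature.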
Data set [3] deals with Rattus norvegicus. In words: (§2) Compound was tested in the rat after peroral administration for its ability to inhibit the in vivo blood platelet aggregation induced by collagen. It counts as ADME, organism-based. As to conditions: po. The gist of the method: (§3)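 Oral dosing of male Wistar rats at 0.2 mmol/kg/day for 5 days, alongside a placebo group. On day 5 under pentobarbitone anesthesia, collagen was infused via a cannula in the right common carotid artery. EDTA blood samples were taken 60 and 90 s after the start of infusion, and platelets were counted by Coulter counter. Value is the increase in circulating platelets relative to placebo, at 60 s unless stated.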

Data set [4] deals with Rattus norvegicus. Briefly: (§4) Compound was tested in the rat after intraperitoneal administration for its ability to inhibit the in vivo blood platelet aggregation induced by collagen; Not determined because of toxicity. It counts as organism-based. The note with it: ip. The gist of the method:
as §1

The subject of data set [5] is Rattus norvegicus. The description is as §2. It counts as functional. In a few lines: as §3
For data set [6], the system named is Rattus norvegicus. In words: Compound was tested in the rat after peroral administration for its ability to inhibit the in vivo blood platelet aggregation induced by collagen; Only at 90s after collagen administration. It counts as organism-based. The note with it: po. In a few lines:
as §3

In data set [7] the test system is Rattus norvegicus. Briefly: Compound was tested in the rat after intraperitoneal administration for its ability to inhibit the in vivo blood platelet aggregation induced by collagen. It is filed as ADME, organism-based. As to conditions: po, in the assay text read “oral” for “intraperitoneal”.
Data set [8] deals with Rattus norvegicus. Described as §4. It is filed as functional, organism-based. In a few lines:
as §1

Data set [9] concerns Rattus norvegicus. In words: Compound was tested in the rat after peroral administration for its ability to inhibit the in vivo blood platelet aggregation induced by collagen,. It counts as organism-based. As to conditions: po. In a few lines:
as §3

For the compound `Cl.N/C(=N\O)N1Cc2cccc3c(Cl)ccc(c23)C1`, the Increase in the data set on Rattus norvegicus [1] is 44% and 18%. The solubility in [2] was 3000 µg/mL.

As for `N#CNC(=N)N1Cc2cccc3c2C(CCC3)C1` (stereo not given), the Increase in the data set with Rattus norvegicus [1] stood at 1%. Further, the solubility in data set [2] is below 3000 µg/mL. In the case of `Cl.N/N=C(/N)N1Cc2cccc3cccc(c23)C1`, the solubility in data set [2] is 10000 µg/mL. On the same count and under the same terms, in the case of `COc1ccc2c3c1CCCC3CN(C(=N)N)C2.Cl` (stereo not given) it was 17000 µg/mL. In the case of `COc1cc2c3c(c1OC)CCCC3CN(C(=N)NO)C2.Cl` (stereo not given), the solubility in data set [2] was above 50000 µg/mL. Still for that read-out and setting: the result for `Cl.N=C(N)N1Cc2cccc3c2C(CCC3)C1` (stereo not given) reads 60000 µg/mL.

With `N/C(=N\c1ccc(N)cc1)N1Cc2cccc3c2C(CCC3)C1` (stereo not given), the figures for the Increase with Rattus norvegicus [3] and with Rattus norvegicus [4] were 8% and “Toxic”, respectively. Moreover, the solubility in data set [2] was below 5000 µg/mL. Turning to `N=C(Nc1ccc(S(N)(=O)=O)cc1)N1Cc2cccc3c2C(CCC3)C1` (stereo not given), in data set [2], the solubility is below 3000 µg/mL. In addition, the Increase with Rattus norvegicus [5] was 3%.

On to `Cl.N/N=C(/N)N1Cc2cccc3c2C(CCC3)C1` (stereo not given), for which, in [2], the solubility was 60000 µg/mL. Regarding `COc1ccc2c3c1CCCC3CN(C(=N)NO)C2.Cl` (stereo not given), the Increase with Rattus norvegicus [1] came to 70%; in the data set with Rattus norvegicus [6], 8%. In data set [2], the solubility is 5000 µg/mL.

For `Cl.N=C(N)N1Cc2cccc3cccc(c23)C1`, the Increase in the data set on Rattus norvegicus [1] was 38% and 28%. In addition, in data set [2], the solubility was determined as 10000 µg/mL. As for `N=C(Nc1ccccc1)N1Cc2cccc3c2C(CCC3)C1` (stereo not given), the Increase in the data set with Rattus norvegicus [1] is -11%. Moreover, the solubility in data set [2] was below 3000 µg/mL.

In the case of `CC(=O)NC(=N)N1Cc2cccc3cccc(c23)C1.Cl`, in the data set with Rattus norvegicus [1], the Increase was 17%. For the same compound, in data set [2], the solubility came to 35000 µg/mL. Take `Cl.N/C(=N\O)N1Cc2cccc3cccc(c23)C1`: the Increase in the data set with Rattus norvegicus [1] was 36% and 23%. For the same compound, the solubility in [2] worked out at 4000 µg/mL. Turning to `COc1ccc(NC(=N)N2Cc3cccc4c3C(CCC4)C2)cc1` (stereo not given), the Increase with Rattus norvegicus [3] is on record as 7%; with Rattus norvegicus [4], “Toxic”. The solubility in data set [2] is below 3000 µg/mL. As to `C/N=C(\N)N1Cc2cccc3c2C(CCC3)C1` (stereo not given), in data set [2], the solubility was below 3000 µg/mL. In addition, the Increase in the data set on Rattus norvegicus [5] is 30% and 12%. As to `Br.N/C(=N\c1ccc(C(=O)O)cc1)N1Cc2cccc3c2C(CCC3)C1` (stereo not given), the solubility in data set [2] was below 3000 µg/mL. For the same compound, in the data set with Rattus norvegicus [5], the Increase worked out at 2%.

Regarding `COc1cc2c3c(cccc3c1)CN(C(=N)NO)C2.Cl`, in [2], the solubility came to 18000 µg/mL. Further, the Increase in the data set with Rattus norvegicus [5] is given as -5%. As for `Cl.N=C(Nc1ccc(C(N)=O)cc1)N1Cc2cccc3c2C(CCC3)C1` (stereo not given), the solubility in data set [2] was below 3000 µg/mL. The Increase with Rattus norvegicus [5] is given as 7%.

As for `CN(C)c1ccc(NC(=N)N2Cc3cccc4c3C(CCC4)C2)cc1.Cl` (stereo not given), the solubility in data set [2] worked out at 4000 µg/mL. Moreover, the Increase with Rattus norvegicus [5] worked out at 4%. `Cc1ccc2c3c(cccc13)CN(C(=N)NO)C2.Cl`: the Increase with Rattus norvegicus [1] is 16% and 14%. Moreover, the solubility in [2] was 5000 µg/mL. As for `Cc1ccc2c3c1CCCC3CN(C(=N)N)C2.Cl` (stereo not given), the results for the Increase in the data set on Rattus norvegicus [7] and with Rattus norvegicus [4] were 16% and “Toxic”, respectively. The solubility in [2] came to 16000 µg/mL. Take `N/C(=N\c1ccc([N+](=O)[O-])cc1)N1Cc2cccc3c2C(CCC3)C1` (stereo not given): the Increase entry was “Toxic” with Rattus norvegicus [8] and -7% with Rattus norvegicus [9].

Turning to `Cl.N/C(=N\O)N1Cc2cccc3c2C(CCC3)C1` (stereo not given), the Increase in the data set with Rattus norvegicus [1] was 42% and 23%. For the same compound, in data set [2], the solubility came out at 12000 µg/mL. Regarding `Cl.Cl.N/C(=N\c1ccc(N)cc1)N1Cc2cccc3cccc(c23)C1`, the solubility in data set [2] worked out at 60000 µg/mL. In the data set on Rattus norvegicus [5], the Increase was found to be 8%. As for `CC(C)=N/N=C(\N)N1Cc2cccc3c2C(CCC3)C1.Cl` (stereo not given), the figures for the Increase result with Rattus norvegicus [8] and in the data set on Rattus norvegicus [9] were “Toxic” and 0%, respectively.

Take `Cc1ccc2c3c1CCCC3CN(C(=N)NO)C2.Cl` (stereo not given): the Increase in the data set with Rattus norvegicus [1] was found to be 45%. Besides, the solubility in data set [2] is 18000 µg/mL.

Take `CN(C)/N=C(/N)N1Cc2cccc3cccc(c23)C1.Cl`: in [2], the solubility was found to be 25000 µg/mL. In addition, the Increase in the data set with Rattus norvegicus [5] is -2%. As to `Cl.N=C(N)N1Cc2cccc3c(Cl)ccc(c23)C1`, the solubility in data set [2] was found to be 2500 µg/mL. The Increase result in the data set on Rattus norvegicus [4] is “Toxic”. With `C/N=C(\NC)N1Cc2cccc3c2C(CCC3)C1` (stereo not given), in the data set with Rattus norvegicus [1], the Increase came to 2%. Further, the solubility in data set [2] stood at 20000 µg/mL (≈ 82.2 mM). On the same counts, the results for `C/N=C(/NC)N1Cc2cccc3cccc(c23)C1` are 1% and 25000 µg/mL (≈ 104 mM). The matching figures for `COc1ccc(NC(=N)N2Cc3cccc4cccc(c34)C2)cc1`: -2% and below 5000 µg/mL. For the compound `N=C(Nc1ccc(Cl)cc1)N1Cc2cccc3c2C(CCC3)C1` (stereo not given), the solubility in data set [2] was below 4000 µg/mL. In addition, the Increase in the data set on Rattus norvegicus [5] is reported as 7%.
